Type in all cases: functional
Test [1] deals with Mus musculus. The test can be described thus: Sedation caused by oral administration was estimated using rotarod (RR) assay. A digest of the protocol: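 Mouse rotorod test for sedation, oral dosing, generally at a minimum of three doses with N = 6 animals per dose group.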
The subject of test [2] is Mus musculus. The test can be described thus: (§1) Percent effect profile muscle relaxation at 100 mg/kg by intraperitoneal administration in mouse using Straub-tail (ST) assay. As to conditions: ip. A digest of the protocol:
(§2)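 Mouse morphine-induced Straub tail assay, scoring inhibition of sacro-coccygeus dorsalis contraction. Single ip dose of 100 mg/kg; percent effect reported. Compounds above 50% inhibition were then tested orally.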

Test [3] is filed under the species Mus musculus. The test can be described thus: Ratio of rotarod to Straub-tail activity, which indicates the dose exhibiting muscle relaxant activity versus that producing sedation. A digest of the protocol:
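Ratio of rotorod ED50 (po) to Straub tail ED50 (po), both measured in mice with oral dosing. Indicates separation between the muscle-relaxant dose and the sedating dose.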
(In general: The rotarod test checks motor coordination on a turning rod.)

Test [4] concerns Mus musculus. The test can be described thus: Effective dose required for muscle relaxation by oral administration in mouse using Straub-tail (ST) assay. In a few lines: (§3)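 Mouse morphine-induced Straub tail assay, scoring inhibition of sacro-coccygeus dorsalis contraction. Dosed ip or po, generally at a minimum of three doses with N = 6 animals per dose group.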
Test [5] concerns Rattus norvegicus. Nature of the test: Antiinflammatory activity in edema by Carrageenan pleurisy assay by oral administration at 20 mg/kg. In a few lines:
(§4)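 Rat carrageenan pleurisy, 3 h. Single oral dose of 20 mg/kg, with separate read-outs for pleural cell counts and edema as percent inhibition. Each compound tested two or three times; average variation approximately 10%.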

The test system of test [6] is Rattus norvegicus. The test can be described thus: Antiinflammatory activity in cells by Carrageenan pleurisy assay by oral administration at 20 mg/kg. In a few lines: as §4
Test [7] has as its system Rattus norvegicus. The test can be described thus: Percent inhibition for analgesic activity by trypsin-induced hyperalgesia assay at 20 mg/kg by oral administration in rats. A digest of the protocol:
(§5)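 Rat trypsin-induced hyperalgesia (mild analgesia). Percent inhibition at a single oral dose of 20 mg/kg. Each compound tested two or three times; average variation approximately 5%.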

The subject of test [8] is Rattus norvegicus. Nature of the test: Percent inhibition for analgesic activity by trypsin-induced hyperalgesia assay at 20 mg/kg by oral administration in rats. A digest of the protocol:
as §5

The test system of test [9] is Mus musculus. The description is as §1. To be noted: ip. A digest of the protocol:
as §2
The source holds these as a separate data set.

Test [10] deals with Rattus norvegicus. Nature of the test: Effective dose required for analgesic activity by trypsin-induced hyperalgesia assay at 20 mg/kg by oral administration in rats. A digest of the protocol:
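Rat trypsin-induced hyperalgesia (mild analgesia) with oral dosing. ED50 reported in mg/kg po. Each compound tested two or three times; average variation approximately 5%.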

Test [11] deals with Mus musculus. The test can be described thus: Effective dose required for muscle relaxation by intraperitoneal administration in mouse using Straub-tail (ST) assay. As to conditions: ip. In a few lines:
as §3

This is an account of results in ChEMBL document CHEMBL1144887, “Indanylidenes. 1. Design and synthesis of (E)-2-(4,6-difluoro-1-indanylidene)acetamide, a potent, centrally acting muscle relaxant with antiinflammatory and analgesic activity” (J Med Chem, 2003).

Broadly, the ED50 is the dose at which the effect has come halfway, by size or by number of responders. One may read the inhibition in vivo as the drop in the measured response relative to a control, in per cent. Read a high inhibition in vivo as a response far below the control.

Regarding `O=C(/C=C1\CCc2c(Cl)cccc21)NC1CC1`, the ED50 with Mus musculus [1] was 66 mg/kg; in the test with Mus musculus [4], 58 mg/kg. The same compound displayed an inhibition in vivo at 100 mg/kg in the test on Mus musculus [2] of 100%. For the same compound, the Ratio in the test filed under Mus musculus [3] worked out at 1.1. Besides, the results for the inhibition in vivo at 20 mg/kg with Rattus norvegicus [5] and in the test on Rattus norvegicus [6] were 45% and 28%, respectively.
`O=C(/C=C1\CCc2cc(F)cc(F)c21)NC1CC1`: the median effective dose (ED50) in the test on Mus musculus [1] was 81 mg/kg; in the test on Mus musculus [4], 69 mg/kg. Testing at 100 mg/kg with Mus musculus [2] gave an inhibition in vivo of 100%. In addition, the Ratio in the test listed under Mus musculus [3] was 1.4. The compound further came in with an inhibition in vivo at 20 mg/kg with Rattus norvegicus [7] of 13%.
As for `NC(=O)/C=C1/CCc2ccc(F)cc21`, the results for the ED50 in the test with Mus musculus [1] and in the test on Mus musculus [4] were 92 mg/kg and 64 mg/kg, respectively. In the test with Mus musculus [2], this compound had an inhibition in vivo at 100 mg/kg of 100%. In the test filed under Mus musculus [3], the Ratio amounted to 1.4. The compound also returned an inhibition in vivo at 20 mg/kg with Rattus norvegicus [8] of 24%.
In the test on Mus musculus [4], `O=C(/C=C1\CCc2c(F)cc(F)cc21)NCCO` had an ED50 of 100 mg/kg. Besides, testing at 20 mg/kg with Rattus norvegicus [8] gave an inhibition in vivo of 27%. In the test on Mus musculus [9], at 100 mg/kg the inhibition in vivo was 83%.
For `NC(=O)/C=C1\CCc2c(F)ccc(F)c21`, the 50% effective dose (ED50) is 89 mg/kg with Mus musculus [1], 56 mg/kg in the test with Mus musculus [4] and 8 mg/kg in the test on Rattus norvegicus [10]. For the same compound, in the test on Mus musculus [2], the inhibition in vivo at 100 mg/kg was 100%. Also, the Ratio in the test listed under Mus musculus [3] came to 1.6. The inhibition in vivo at 20 mg/kg in the test with Rattus norvegicus [5] stood at 67%; with Rattus norvegicus [7] it was 83%; in the test with Rattus norvegicus [6], 67%.
In the test with Rattus norvegicus [8], `NC(=O)CC1CCc2c(F)cc(F)cc21` (stereo unspecified) yielded an inhibition in vivo at 20 mg/kg of 11%. The compound further registered an inhibition in vivo at 100 mg/kg with Mus musculus [9] of 50%.
Take `CCN(C)C(=O)/C=C1\CCc2ccc(F)cc21`: the inhibition in vivo at 100 mg/kg in the test with Mus musculus [2] was found to be 100%. In the test with Mus musculus [4], the 50% effective dose (ED50) came out at 100 mg/kg. The inhibition in vivo at 20 mg/kg with Rattus norvegicus [5] is 44%; in the test on Rattus norvegicus [7], 77%; in the test on Rattus norvegicus [6] it was 20%.
On to `COc1ccc2c(c1)/C(=C/C(N)=O)CC2`, for which the inhibition in vivo at 20 mg/kg in the test with Rattus norvegicus [5] is 3%; with Rattus norvegicus [6], 1%. Moreover, at 100 mg/kg the inhibition in vivo with Mus musculus [9] was 0%.
Compound `NC(=O)/C=C1/CCc2ccccc21` returned a median effective dose (ED50) in the test with Mus musculus [11] of 44 mg/kg.
Turning to `NC(=O)/C=C1\CCc2cc(Cl)ccc21`, the inhibition in vivo at 20 mg/kg with Rattus norvegicus [5] came out at 29%; with Rattus norvegicus [7], 42%; in the test with Rattus norvegicus [6], 30%. In the test with Mus musculus [9], this compound had an inhibition in vivo at 100 mg/kg of 0%. In addition, it took a dose of 30 mg/kg to reach the 50% effect level in the test on Rattus norvegicus [10] (ED50).
`O=C(/C=C1\CCc2c(F)ccc(F)c21)NC1CC1`: the ED50 in the test on Mus musculus [1] was 2 mg/kg; in the test on Mus musculus [4] it was 59 mg/kg. Moreover, the inhibition in vivo at 100 mg/kg in the test with Mus musculus [2] was determined as 100%. Moreover, in the test filed under Mus musculus [3], the Ratio was determined as 0.03. Also, 20 mg/kg produced 2% inhibition in vivo in the test with Rattus norvegicus [7].
With `NC(=O)/C=C1\CCc2cc(F)ccc21`, the median effective dose (ED50) in the test on Mus musculus [1] is > 100 mg/kg; in the test on Mus musculus [4] it was 56 mg/kg. The Ratio in the test listed under Mus musculus [3] is recorded as >~2. Further, the results for the inhibition in vivo at 20 mg/kg with Rattus norvegicus [5] and in the test on Rattus norvegicus [6] were 42% and 54%, respectively. The compound further displayed an inhibition in vivo at 100 mg/kg in the test with Mus musculus [9] of 100%.
As to `O=C(/C=C1\CCc2cc(F)ccc21)NC1CC1`, the ED50 was 193 mg/kg with Mus musculus [1] and 81 mg/kg in the test on Mus musculus [4]. The Ratio in the test filed under Mus musculus [3] was found to be 2.4. For the same compound, the inhibition in vivo at 100 mg/kg with Mus musculus [9] stood at 100%.
For `Cc1cccc2c1CC/C2=C\C(=O)NC1CC1`, the ED50 is 64 mg/kg with Mus musculus [1] and 40 mg/kg with Mus musculus [4]. Moreover, the Ratio in the test filed under Mus musculus [3] is 1.6. Besides, the inhibition in vivo at 20 mg/kg in the test on Rattus norvegicus [5] is 7%; in the test on Rattus norvegicus [6] it was 15%. Further, in the test with Mus musculus [9], at 100 mg/kg the inhibition in vivo was 100%.
As to `CNC(=O)/C=C1\CCc2cc(F)cc(F)c21`, testing at 100 mg/kg in the test with Mus musculus [2] gave an inhibition in vivo of 33%. 20 mg/kg produced 33% inhibition in vivo with Rattus norvegicus [8].
With `CNC(=O)/C=C1\CCc2c(F)cc(F)cc21`, the inhibition in vivo at 100 mg/kg in the test with Mus musculus [2] is 100%. The median effective dose (ED50) was 45 mg/kg in the test with Mus musculus [4] and 13 mg/kg in the test on Rattus norvegicus [10]. The compound also came in with an inhibition in vivo at 20 mg/kg in the test with Rattus norvegicus [8] of 65%.
In the case of `O=C(/C=C1/CCc2ccc(Cl)cc21)NC1CC1`, in the test with Mus musculus [9], the inhibition in vivo at 100 mg/kg was determined as 0%.
As for `Cc1cccc2c1/C(=C/C(N)=O)CC2`, the 50% effective dose (ED50) with Mus musculus [1] was 56 mg/kg; in the test with Mus musculus [4], 82 mg/kg. The compound further gave an inhibition in vivo at 100 mg/kg in the test on Mus musculus [2] of 100%. Also, the Ratio in the test listed under Mus musculus [3] turned out to be 0.7. Further, testing at 20 mg/kg in the test with Rattus norvegicus [8] gave an inhibition in vivo of 12%.
